Data from ChEMBL document CHEMBL1152949, “Synthesis and biological evaluation of febrifugine analogues as potential antimalarial agents” (Bioorg Med Chem, 2009).
In brackets after ≈: the same amount, converted by molar mass.

Tests used:
[1] = system: Plasmodium falciparum; test: Antiplasmodial activity after 48 hrs against chloroquine-resistant Plasmodium falciparum W2 in human erythrocytes by [3H]hypoxanthine uptake; assay type: functional, organism-based
Method in brief: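 Chloroquine-resistant W2 P. falciparum grown in RPMI 1640 with 6% human erythrocytes and 10% human serum, under 5% CO2, 5% O2, 90% N2 at 37°C. Sensitivity tested by semi-automated micro-dilution. [3H]hypoxanthine incorporation measured across compound concentrations, and IC50 derived from it.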

[2] = Toxicity in Plasmodium berghei infected ICR mice (Mus musculus) dosed intraperitoneally once daily for 4 days by Thompson test; assay type: organism-based; conditions: in vivo, ip
[3] = Therapeutic index, ratio of MTD for Plasmodium berghei infected ICR mice (Mus musculus) to MCD for Plasmodium berghei; conditions: read-out: TI
[4] = system: Plasmodium berghei; test: Antimalarial activity against Plasmodium berghei infected ICR mice (Mus musculus) daily oral or subcutaneous dose for 8 days by Thompson test; conditions: for ED50: Plasmodium berghei, po or sc, 192 h

O=C(C[C@H]1NCC[C@@H]1O)Cn1cnc2ccccc2c1=O showed an IC50 [1] of 0.56 ng/mL (≈ 1.95 nM), an MTD at 96 h [2] of 144 mg/kg and a selectivity ratio [3] of 17. The MCD [4] was 8.4 mg/kg and the ED50 [4] was 1.6 mg/kg.

For O=C(C[C@H]1NCC[C@@H]1O)Cn1cnc2ncccc2c1=O, the IC50 [1] was 0.34 ng/mL (≈ 1.18 nM), the MTD at 96 h [2] was 439 mg/kg and the selectivity ratio [3] was 74. The MCD [4] was 5.9 mg/kg and the ED50 [4] was 1.3 mg/kg.

Compound O=C(C[C@H]1NCC[C@@H]1O)Cn1cnc2cccnc2c1=O has an IC50 [1] of 0.12 ng/mL (≈ 0.416 nM), an MTD at 96 h [2] of 345 mg/kg and a selectivity ratio [3] of 111. The MCD [4] was 3.1 mg/kg and the ED50 [4] was 0.44 mg/kg.

O=C(C[C@H]1NCC[C@@H]1O)Cn1cnc2ccncc2c1=O showed an IC50 [1] of 0.14 ng/mL (≈ 0.486 nM), an MTD at 96 h [2] of 310 mg/kg and a selectivity ratio [3] of 107. It also gave an MCD [4] of 2.9 mg/kg and an ED50 [4] of 0.49 mg/kg.

CC(C)(C)c1cccc2ncn(CC(=O)C[C@H]3NCC[C@@H]3O)c(=O)c12 showed an IC50 [1] of 2.9 ng/mL (≈ 8.44 nM), an MTD at 96 h [2] of 429 mg/kg and a selectivity ratio [3] of 11. The MCD [4] was 39 mg/kg and the ED50 [4] was 8.7 mg/kg.

With O=C(C[C@H]1NCC[C@@H]1O)Cn1cnc2cccc(C(F)(F)F)c2c1=O the IC50 [1] was 0.23 ng/mL (≈ 0.647 nM), the MTD at 96 h [2] was 335 mg/kg and the selectivity ratio [3] was 71. The MCD [4] was 4.7 mg/kg and the ED50 [4] was 0.74 mg/kg.

With COc1cccc2c(=O)n(CC(=O)C[C@H]3NCC[C@@H]3O)cnc12 the IC50 [1] was 0.57 ng/mL (≈ 1.8 nM), the MTD at 96 h [2] was 51 mg/kg and the selectivity ratio [3] was 10. For the same compound, the MCD [4] was 4.9 mg/kg and the ED50 [4] was 1.5 mg/kg.

Compound O=C(C[C@H]1NCC[C@@H]1O)Cn1cnc2ccc(C(F)(F)F)cc2c1=O has an IC50 [1] of 0.28 ng/mL (≈ 0.788 nM), an MTD at 96 h [2] of 440 mg/kg and a selectivity ratio [3] of 56. It also gave an MCD [4] of 7.9 mg/kg and an ED50 [4] of 1.5 mg/kg.

For O=C(C[C@H]1NCC[C@@H]1O)Cn1cnc2ccc(F)cc2c1=O, the IC50 [1] was 0.26 ng/mL (≈ 0.852 nM), the MTD at 96 h [2] was 425 mg/kg and the selectivity ratio [3] was 63. The MCD [4] was 6.8 mg/kg and the ED50 [4] was 1.1 mg/kg.

With COc1ccc2c(=O)n(CC(=O)C[C@H]3NCC[C@@H]3O)cnc2c1 the IC50 [1] was 0.62 ng/mL (≈ 1.95 nM), the MTD at 96 h [2] was 55 mg/kg and the selectivity ratio [3] was 10. For the same compound, the MCD [4] was 5.6 mg/kg and the ED50 [4] was 1.7 mg/kg.

O=C(C[C@H]1NCC[C@@H]1O)Cn1cnc2cccc(F)c2c1=O gave an IC50 [1] of 0.29 ng/mL (≈ 0.95 nM), an MTD at 96 h [2] of 399 mg/kg and a selectivity ratio [3] of 56. For the same compound, the MCD [4] was 7.1 mg/kg and the ED50 [4] was 1 mg/kg.

With O=C(C[C@H]1NCC[C@@H]1OCc1ccccc1)Cn1cnc2cccnc2c1=O the IC50 [1] was 0.14 ng/mL (≈ 0.37 nM), the MTD at 96 h [2] was 102 mg/kg and the selectivity ratio [3] was 132. For the same compound, the MCD [4] was 0.77 mg/kg and the ED50 [4] was 0.14 mg/kg.

Work on O=C(C[C@@H]1NCCC[C@H]1O)Cn1cnc2ccccc2c1=O [FEBRIFUGINE] yielded an IC50 [1] of 0.76 ng/mL (≈ 2.52 nM), an MTD at 96 h [2] of 35 mg/kg and a selectivity ratio [3] of 3. The MCD [4] was 12 mg/kg and the ED50 [4] was 2.3 mg/kg.

CCN(CC)CCCC(C)Nc1ccnc2cc(Cl)ccc12 (stereo not drawn) [CHLOROQUINE] showed an MTD at 96 h [2] of 240 mg/kg, an MCD [4] of 40 mg/kg and an ED50 [4] of 4.5 mg/kg.

In the case of O=C(C[C@H]1NCC[C@@H]1O)Cn1cnc2ccc(F)c(F)c2c1=O, the IC50 [1] is reported as 0.4 ng/mL (≈ 1.24 nM), the MTD at 96 h [2] is reported as 379 mg/kg and the selectivity ratio [3] is reported as 43. The MCD [4] was 8.9 mg/kg and the ED50 [4] was 1.7 mg/kg.

O=C(C[C@H]1NCC[C@@H]1O)Cn1cnc2cnccc2c1=O showed an IC50 [1] of 0.31 ng/mL (≈ 1.08 nM), an MTD at 96 h [2] of 338 mg/kg and a selectivity ratio [3] of 51. For the same compound, the MCD [4] was 6.6 mg/kg and the ED50 [4] was 1.2 mg/kg.

Compound O=C(C[C@H]1NCC[C@@H]1OCc1ccccc1)Cn1cnc2cccc(C(F)(F)F)c2c1=O has an IC50 [1] of 0.19 ng/mL (≈ 0.427 nM), an MTD at 96 h [2] of 88 mg/kg and a selectivity ratio [3] of 128. The MCD [4] was 0.69 mg/kg and the ED50 [4] was 0.12 mg/kg.

CC(C)(C)c1ccc2ncn(CC(=O)C[C@H]3NCC[C@@H]3O)c(=O)c2c1 gave an IC50 [1] of 3.4 ng/mL (≈ 9.9 nM), an MTD at 96 h [2] of 504 mg/kg and a selectivity ratio [3] of 12. The MCD [4] was 42 mg/kg and the ED50 [4] was 10 mg/kg.
